The subject of data set [1] is Staphylococcus aureus. The data set is described as follows: Antibiofilm activity against Staphylococcus aureus ATCC 25923 incubated for 24 hrs by crystal violet-staining based assay. In kind it is functional. An outline of the steps:
(§1)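 Biofilm prevention: 0.5 McFarland inoculum (2.5 µL) in 100 µL TSB with 2% w/v glucose, compound present from the start over 100–0.1 µg/mL, 37 °C 24 h. Washed with PBS, stained 0.1% w/v crystal violet 30 min, eluted with 33% v/v acetic acid, read at 570 nm. BIC50 (50% inhibition versus untreated control) derived by linear regression; triplicate, repeated at least twice.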

Data set [2] has as its system Staphylococcus aureus. The data set is described as follows: Antimicrobial activity against Staphylococcus aureus ATCC 25923 assessed as growth inhibition of planktonic forms incubated for 24 hrs. In kind it is organism-based. Particulars: in vitro. An outline of the steps: (§2)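 Broth microdilution in tryptic soy broth. Two-fold series 100 to 0.75 μg/mL made from a 1 mg/mL stock in 0.9% NaCl. Inoculum ~10⁶ cfu/mL taken from a 24 h culture, 37 °C 24 h.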

Data set [3] relates to Staphylococcus aureus. The data set is described as follows: Antimicrobial activity against Staphylococcus aureus ATCC 6538 assessed as growth inhibition of planktonic forms incubated for 24 hrs. In kind it is organism-based. The note with it: in vitro. An outline of the steps: as §2
Data set [4] relates to Escherichia coli. The data set is described as follows: Antibiofilm activity against Escherichia coli ATCC 25922 assessed as inhibition of biofilm formation at 100 ug/ml incubated for 24 hrs by crystal violet-staining based assay. Particulars: ATCC 25922, 24 h. In kind it is functional.
Data set [5] relates to Staphylococcus epidermidis. The data set is described as follows: Antibiofilm activity against Staphylococcus epidermidis ATCC 12228 incubated for 24 hrs by crystal violet-staining based assay. The data set is classed as functional. An outline of the steps: as §1
For data set [6], the system named is Staphylococcus epidermidis. The data set is described as follows: Antimicrobial activity against Staphylococcus epidermidis ATCC 12228 assessed as growth inhibition of planktonic forms incubated for 24 hrs. The data set is classed as organism-based. Particulars: in vitro. An outline of the steps:
as §2

Data set [7] deals with Staphylococcus aureus. The data set is described as follows: Antibiofilm activity against Staphylococcus aureus ATCC 6538 incubated for 24 hrs by crystal violet-staining based assay. In kind it is functional. An outline of the steps:
as §1

Data set [8] relates to Pseudomonas aeruginosa. The data set is described as follows: Antibiofilm activity against Pseudomonas aeruginosa ATCC 15442 assessed as inhibition of biofilm formation at 100 ug/ml incubated for 24 hrs by crystal violet-staining based assay. Particulars: ATCC 15442, 24 h. The data set is classed as functional.
Data set [9] has as its system Escherichia coli. The data set is described as follows: Antimicrobial activity against Escherichia coli ATCC 25922 assessed as growth inhibition of planktonic forms incubated for 24 hrs. In kind it is organism-based. Particulars: in vitro. An outline of the steps: as §2
For data set [10], the system named is Pseudomonas aeruginosa. The data set is described as follows: Antimicrobial activity against Pseudomonas aeruginosa ATCC 15442 assessed as growth inhibition of planktonic forms incubated for 24 hrs. The data set is classed as organism-based. The note with it: in vitro. The essentials: as §2
Data set [11] concerns Pseudomonas aeruginosa. The data set is described as follows: Antibiofilm activity against Pseudomonas aeruginosa ATCC 15442 incubated for 24 hrs by crystal violet-staining based assay. The data set is classed as functional. An outline of the steps: as §1

Usually inhibition stands for the drop in the measured response relative to a control, in per cent. Regarding `FC(F)(F)c1ccc(-c2cn3nc(-c4c[nH]c5ccc(Cl)cc45)sc3n2)cc1`, the MBIC50 in the data set with Staphylococcus aureus [1] came to 9.7 µM; in data set [5] it was 24.5 µM; with Staphylococcus aureus [7], 12.6 µM. Further, the inhibition result (in the data set on Staphylococcus aureus [1]; in [5]; in the data set with Staphylococcus aureus [7]) was “Dose-dependent effect” in each case. In addition, the MIC (with Staphylococcus aureus [2]; in the data set on Staphylococcus aureus [3]; in data set [6]; in the data set on Escherichia coli [9]; in the data set on Pseudomonas aeruginosa [10]) was greater than 100 µg/mL throughout. For the same compound, the inhibition at 100 µg/mL in the data set on Escherichia coli [4] and with Pseudomonas aeruginosa [8] was less than 15% each time.
As to `Br.COc1ccc(OC)c(-c2cn3nc(-c4cn(C)c5ccccc45)sc3n2)c1`, the MBIC50 in the data set on Staphylococcus aureus [1] turned out to be 24.3 µM; in data set [5], 25 µM; in the data set with Staphylococcus aureus [7] it was 3.6 µM. Further, the inhibition entry (in the data set on Staphylococcus aureus [1]; in [5]; in the data set with Staphylococcus aureus [7]) was “Dose-dependent effect” each time. The MIC (in the data set on Staphylococcus aureus [2]; in the data set on Staphylococcus aureus [3]; in [6]; in the data set with Escherichia coli [9]; with Pseudomonas aeruginosa [10]) was greater than 100 µg/mL throughout. Also, the inhibition at 100 µg/mL in the data set with Escherichia coli [4] was less than 15%.
`O=[N+]([O-])c1ccc(-c2cn3nc(-c4c[nH]c5ccccc45)sc3n2)cc1`: the MBIC50 in the data set with Staphylococcus aureus [1] stood at 47.5 µM; in [5] it was 41.2 µM; with Staphylococcus aureus [7], 20.2 µM. Besides, the inhibition result (in the data set with Staphylococcus aureus [1]; in [5]; in the data set with Staphylococcus aureus [7]) was “Dose-dependent effect” throughout. Further, the MIC (in the data set on Staphylococcus aureus [2]; with Staphylococcus aureus [3]; in data set [6]; with Escherichia coli [9]; with Pseudomonas aeruginosa [10]) was greater than 100 µg/mL in each case. The inhibition at 100 µg/mL in the data set with Escherichia coli [4] and in the data set on Pseudomonas aeruginosa [8] was less than 15% in each case.
Turning to `Br.Cn1cc(-c2nn3cc(-c4ccccc4)nc3s2)c2ccccc21`, the MBIC50 in the data set with Staphylococcus aureus [1] was 23 µM; in data set [5] it was 47.9 µM; in the data set on Staphylococcus aureus [7] it was 18.9 µM. The inhibition entry (in the data set with Staphylococcus aureus [1]; in [5]; in the data set on Staphylococcus aureus [7]) was “Dose-dependent effect” in each case. The MIC (in the data set on Staphylococcus aureus [2]; in the data set on Staphylococcus aureus [3]; in data set [6]; in the data set with Escherichia coli [9]; with Pseudomonas aeruginosa [10]) was greater than 100 µg/mL throughout. For the same compound, the inhibition at 100 µg/mL in the data set with Escherichia coli [4] and with Pseudomonas aeruginosa [8] was less than 15% each time.
`Br.COc1cccc(-c2cn3nc(-c4cn(C)c5ccc(Br)cc45)sc3n2)c1`: the MBIC50 in the data set on Staphylococcus aureus [1] was determined as 16 µM; in the data set on Pseudomonas aeruginosa [11], 26.3 µM; in data set [5], 63.8 µM; in the data set with Staphylococcus aureus [7] it was 12.4 µM. Also, the inhibition result (with Staphylococcus aureus [1]; in the data set with Pseudomonas aeruginosa [11]; in data set [5]; in the data set with Staphylococcus aureus [7]) was “Dose-dependent effect” in each case. The MIC (in the data set on Staphylococcus aureus [2]; with Staphylococcus aureus [3]; in data set [6]; in the data set with Escherichia coli [9]; in the data set with Pseudomonas aeruginosa [10]) was greater than 100 µg/mL each time. For the same compound, the inhibition at 100 µg/mL in the data set on Escherichia coli [4] is less than 15%.
Consider `Br.c1ccc(-c2cn3nc(-c4c[nH]c5ccccc45)sc3n2)cc1`, for which the MBIC50 turned out to be 35.9 µM with Staphylococcus aureus [1], 59.1 µM in [5] and 46.5 µM in the data set on Staphylococcus aureus [7]. Besides, the inhibition entry (in the data set with Staphylococcus aureus [1]; in data set [5]; in the data set on Staphylococcus aureus [7]) was “Dose-dependent effect” throughout. In addition, the MIC (with Staphylococcus aureus [2]; in the data set on Staphylococcus aureus [3]; in data set [6]; in the data set with Escherichia coli [9]; in the data set with Pseudomonas aeruginosa [10]) was greater than 100 µg/mL in each case. For the same compound, the inhibition at 100 µg/mL in the data set on Escherichia coli [4] and with Pseudomonas aeruginosa [8] was less than 15% each time.
`Br.COc1ccc(OC)c(-c2cn3nc(-c4c[nH]c5ccc(Br)cc45)sc3n2)c1`: the MBIC50 in the data set on Staphylococcus aureus [1] is 26.4 µM; in data set [5], 36.1 µM; in the data set with Staphylococcus aureus [7], 16.5 µM. The inhibition result (in the data set on Staphylococcus aureus [1]; in data set [5]; in the data set with Staphylococcus aureus [7]) was “Dose-dependent effect” throughout. In addition, the MIC (in the data set with Staphylococcus aureus [2]; with Staphylococcus aureus [3]; in [6]; in the data set with Escherichia coli [9]; in the data set with Pseudomonas aeruginosa [10]) was greater than 100 µg/mL throughout. In addition, the inhibition at 100 µg/mL with Escherichia coli [4] and with Pseudomonas aeruginosa [8] was less than 15% in each case.
`Br.Cn1cc(-c2nn3cc(-c4ccc(C(F)(F)F)cc4)nc3s2)c2cc(Br)ccc21`: the MIC (in the data set on Staphylococcus aureus [2]; in the data set with Staphylococcus aureus [3]; in [6]; in the data set with Escherichia coli [9]; in the data set with Pseudomonas aeruginosa [10]) was greater than 100 µg/mL throughout.
Consider `O=[N+]([O-])c1ccc(-c2cn3nc(-c4c[nH]c5ccc(Br)cc45)sc3n2)cc1`, for which the MBIC50 in the data set with Staphylococcus aureus [1] is 23.9 µM; in the data set with Pseudomonas aeruginosa [11] it was 43.3 µM; in data set [5], 19.1 µM; in the data set with Staphylococcus aureus [7], 27 µM. Further, the inhibition result (in the data set with Staphylococcus aureus [1]; with Pseudomonas aeruginosa [11]; in data set [5]; in the data set on Staphylococcus aureus [7]) was “Dose-dependent effect” in each case. In addition, the MIC (in the data set on Staphylococcus aureus [2]; with Staphylococcus aureus [3]; in data set [6]; in the data set on Escherichia coli [9]; with Pseudomonas aeruginosa [10]) was greater than 100 µg/mL throughout. Also, the inhibition at 100 µg/mL in the data set on Escherichia coli [4] is less than 15%.
Consider `Br.Fc1ccc(-c2cn3nc(-c4c[nH]c5ccccc45)sc3n2)cc1`, for which the MBIC50 in the data set with Staphylococcus aureus [1] turned out to be 15.6 µM; in the data set on Pseudomonas aeruginosa [11], 47.4 µM; in data set [5] it was 30.8 µM; with Staphylococcus aureus [7], 13.4 µM. Moreover, the inhibition entry (in the data set with Staphylococcus aureus [1]; with Pseudomonas aeruginosa [11]; in data set [5]; in the data set on Staphylococcus aureus [7]) was “Dose-dependent effect” each time. In addition, the MIC (with Staphylococcus aureus [2]; in the data set with Staphylococcus aureus [3]; in data set [6]; in the data set with Escherichia coli [9]; with Pseudomonas aeruginosa [10]) was greater than 100 µg/mL each time. Further, the inhibition at 100 µg/mL with Escherichia coli [4] was less than 15%.
In the case of `Br.COc1ccc(OC)c(-c2cn3nc(-c4cn(C)c5ccc(Br)cc45)sc3n2)c1`, the MBIC50 in the data set with Staphylococcus aureus [1] is 90.8 µM; in the data set on Pseudomonas aeruginosa [11] it was 28.5 µM; in data set [5] it was 52.3 µM; in the data set with Staphylococcus aureus [7], 8.9 µM. Besides, the inhibition result (with Staphylococcus aureus [1]; in the data set on Pseudomonas aeruginosa [11]; in data set [5]; with Staphylococcus aureus [7]) was “Dose-dependent effect” each time. Moreover, the MIC (in the data set on Staphylococcus aureus [2]; in the data set on Staphylococcus aureus [3]; in data set [6]; with Escherichia coli [9]; in the data set with Pseudomonas aeruginosa [10]) was greater than 100 µg/mL throughout. In addition, in the data set on Escherichia coli [4], the inhibition at 100 µg/mL is less than 15%.
On to `Br.COc1cccc(-c2cn3nc(-c4c[nH]c5ccc(Cl)cc45)sc3n2)c1`, for which the MBIC50 in the data set with Staphylococcus aureus [1] worked out at 31.6 µM; in the data set with Pseudomonas aeruginosa [11], 29 µM; in data set [5] it was 32.7 µM; in the data set on Staphylococcus aureus [7] it was 15.1 µM. The inhibition entry (in the data set on Staphylococcus aureus [1]; with Pseudomonas aeruginosa [11]; in data set [5]; in the data set on Staphylococcus aureus [7]) was “Dose-dependent effect” throughout. Moreover, the MIC (in the data set with Staphylococcus aureus [2]; in the data set on Staphylococcus aureus [3]; in data set [6]; with Escherichia coli [9]; with Pseudomonas aeruginosa [10]) was greater than 100 µg/mL each time. In addition, the inhibition at 100 µg/mL in the data set on Escherichia coli [4] is less than 15%.
Regarding `Cn1cc(-c2nn3cc(-c4ccc(C(F)(F)F)cc4)nc3s2)c2cc(Cl)ccc21`, the MIC (with Staphylococcus aureus [2]; with Staphylococcus aureus [3]; in data set [6]; in the data set with Escherichia coli [9]; in the data set with Pseudomonas aeruginosa [10]) was greater than 100 µg/mL in each case.

Values taken from ChEMBL document CHEMBL4339190, “2,6-Disubstituted imidazo[2,1-b][1,3,4]thiadiazole derivatives as potent staphylococcal biofilm inhibitors” (Eur J Med Chem, 2019).
